Active and inactive are the calls of the source.
Experiments:
[1] = system: Rattus norvegicus; assay: Antinociceptive activity in Sprague-Dawley rat at 5 mg/kg, ip after 30 mins by tail flick test; format: functional; settings: for MPE: route intraperitoneal
In short: (§1)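 Male Sprague-Dawley rats, housed singly at 21 °C on a 12 h light-dark cycle, tested in the light phase. Drug given ip in saline (100-500 µL). Tail flick: radiant heat from a 300 W bulb focused on the tail tip, withdrawal latency recorded. Pre-drug responders above 75% of cut-off excluded. Testing was blinded. Results are %MPE at 15 and 30 min and duration (h), mean of 12 animals, Mann-Whitney U-test.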

[2] = system: Rattus norvegicus; assay: Antinociceptive activity in Sprague-Dawley rat at 1 mg/kg, ip after 30 mins by tail flick test; format: functional; settings: for MPE: route intraperitoneal; in short: as §1
[3] = system: Rattus norvegicus; assay: Antinociceptive activity in Sprague-Dawley rat assessed as effect on mechanical nociceptive threshold at 1 to 5 mg/kg, ip after 30 mins by paw pressure test; format: functional, organism-based
In short: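 Male Sprague-Dawley rats, drug given ip in saline. Paw pressure test run before tail flick in each animal. Operator blinded to treatment. Rats with pre-drug responses above 75% of cut-off excluded. Read-out taken 30 min post-injection. Statistics by Mann-Whitney U-test.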

[4] = system: Rattus norvegicus; assay: Antinociceptive activity in Sprague-Dawley rat at 5 mg/kg, ip after 15 mins by tail flick test; format: functional; settings: route intraperitoneal; in short: as §1
[5] = system: Rattus norvegicus; assay: Antinociceptive activity in Sprague-Dawley rat at 1 mg/kg, ip after 15 mins by tail flick test; format: functional; settings: route intraperitoneal; in short: as §1
[6] = system: Rattus norvegicus; assay: Antinociceptive activity in Sprague-Dawley rat at 0.5 mg/kg, ip after 15 mins by tail flick test; format: functional; settings: route intraperitoneal; in short: as §1
[7] = system: Rattus norvegicus; assay: Antinociceptive activity in Sprague-Dawley rat at 0.2 mg/kg, ip after 15 mins by tail flick test; format: functional; settings: route intraperitoneal; in short: as §1
[8] = system: Rattus norvegicus; assay: Antinociceptive activity in Sprague-Dawley rat at 0.1 mg/kg, ip after 15 mins by tail flick test; format: functional; settings: route intraperitoneal; in short: as §1
[9] = system: Rattus norvegicus; assay: Antinociceptive activity in Sprague-Dawley rat at 0.05 mg/kg, ip after 15 mins by tail flick test; format: functional; settings: route intraperitoneal; in short: as §1
[10] = system: Rattus norvegicus; assay: Antinociceptive activity in Sprague-Dawley rat at 0.02 mg/kg, ip after 15 mins by tail flick test; format: functional; settings: route intraperitoneal; in short: as §1
[11] = system: Rattus norvegicus; assay: Antinociceptive activity in Sprague-Dawley rat at 0.5 mg/kg, ip after 30 mins by tail flick test; format: functional; settings: route intraperitoneal; in short: as §1
[12] = system: Rattus norvegicus; assay: Antinociceptive activity in Sprague-Dawley rat at 0.2 mg/kg, ip after 30 mins by tail flick test; format: functional; settings: route intraperitoneal; in short: as §1
[13] = system: Rattus norvegicus; assay: Antinociceptive activity in Sprague-Dawley rat at 0.1 mg/kg, ip after 30 mins by tail flick test; format: functional; settings: route intraperitoneal; in short: as §1
[14] = system: Rattus norvegicus; assay: Antinociceptive activity in Sprague-Dawley rat at 0.05 mg/kg, ip after 30 mins by tail flick test; format: functional; settings: route intraperitoneal; in short: as §1
[15] = system: Rattus norvegicus; assay: Antinociceptive activity in Sprague-Dawley rat at 0.02 mg/kg, ip after 30 mins by tail flick test; format: functional; settings: route intraperitoneal; in short: as §1
[16] = system: Rattus norvegicus; assay: Antinociceptive activity in Sprague-Dawley rat at 0.01 mg/kg, ip after 30 mins by tail flick test; format: functional; settings: route intraperitoneal; in short: as §1
[17] = system: Rattus norvegicus; assay: Antinociceptive activity in ip dosed Sprague-Dawley rat at after 30 mins by tail flick test; format: functional, organism-based; in short: as §1
[18] = system: Rattus norvegicus; assay: Antinociceptive activity in Sprague-Dawley rat assessed as duration of antinociception at 5 mg/kg, ip by tail flick test; format: functional; settings: route intraperitoneal; in short: as §1
[19] = system: Rattus norvegicus; assay: Antinociceptive activity in Sprague-Dawley rat assessed as duration of antinociception at 1 mg/kg, ip by tail flick test; format: functional; settings: route intraperitoneal; in short: as §1
[20] = system: Rattus norvegicus; assay: Antinociceptive activity in Sprague-Dawley rat assessed as duration of antinociception at 0.5 mg/kg, ip by tail flick test; format: functional; settings: route intraperitoneal; in short: as §1
[21] = system: Rattus norvegicus; assay: Antinociceptive activity in Sprague-Dawley rat assessed as duration of antinociception at 0.2 mg/kg, ip by tail flick test; format: functional; settings: route intraperitoneal; in short: as §1
[22] = system: Rattus norvegicus; assay: Antinociceptive activity in Sprague-Dawley rat assessed as duration of antinociception at 0.1 mg/kg, ip by tail flick test; format: functional; settings: route intraperitoneal; in short: as §1
[23] = system: Rattus norvegicus; assay: Antinociceptive activity in Sprague-Dawley rat assessed as duration of antinociception at 0.05 mg/kg, ip by tail flick test; format: functional; settings: route intraperitoneal; in short: as §1
[24] = system: Rattus norvegicus; assay: Antinociceptive activity in Sprague-Dawley rat at 0.1 mg/kg, ip administered once daily for 9 days measured daily after 30 mins by tail flick test; format: functional; settings: route intraperitoneal
In short: (§2)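 Separate groups of male Sprague-Dawley rats (250-300 g) dosed ip once daily for 9 consecutive days. Tail flick latency (radiant heat to tail tip) measured daily 30 min after each injection. Response expressed as %MPE.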

[25] = system: Rattus norvegicus; assay: Antinociceptive activity in Sprague-Dawley rat at 0.05 mg/kg, ip administered once daily for 9 days measured daily after 30 mins by tail flick test; format: functional; settings: route intraperitoneal; in short: as §2
[26] = organism: Rattus norvegicus; assay: Toxicity in Sprague-Dawley rat assessed as body weight loss; format: organism-based; settings: in vivo
[27] = system: Rattus norvegicus; assay: Antinociceptive activity in Sprague-Dawley rat assessed as duration of antinociception at 0.02 mg/kg, ip by tail flick test; format: functional; settings: route intraperitoneal; in short: as §1
[28] = system: Rattus norvegicus; assay: Antinociceptive activity in Sprague-Dawley rat assessed as duration of antinociception at 0.01 mg/kg, ip by tail flick test; format: functional; settings: route intraperitoneal; in short: as §1
[29] = system: Rattus norvegicus; assay: Antinociceptive activity in Sprague-Dawley rat at 0.01 to 5 mg/kg, ip by tail flick test in presence of naloxone; format: functional, organism-based
In short: (§3)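 Antinociception in male Sprague-Dawley rats given drug ip in saline and measured by tail flick or paw pressure. Reversal tested with naloxone, stated as 5 mg/kg ip in the table footnote and as 0.1 mg/kg in the text.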

[30] = system: Rattus norvegicus; assay: Antinociceptive activity in Sprague-Dawley rat assessed as effect on mechanical nociceptive threshold at 1 to 5 mg/kg, ip by paw pressure test in presence of naloxone; format: functional, organism-based; in short: as §3
[31] = system: Rattus norvegicus; assay: Toxicity in Sprague-Dawley rat assessed as depression of mean arterial blood pressure at 1 mg/kg, iv administered for 60 secs measured for 30 mins; format: organism-based; parameters: dose 1 mg/kg, route intravenous; settings: in vivo, 0.5 h
In short: (§4)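 Male Sprague-Dawley rats (250-300 g) under urethane anaesthesia (1.25 g/kg ip), kept at 37 °C, tracheotomised, with carotid and jugular cannulae. After ≥1 h stabilisation and a saline infusion, drug was given iv in saline over 60 ± 20 s. MAP, SAP, DAP and HR recorded for 30 min as % change from time zero. Student's t test and Newman-Keuls.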

[32] = system: Rattus norvegicus; assay: Toxicity in Sprague-Dawley rat assessed as depression of heart rate at 1 mg/kg, iv administered for 60 secs measured for 30 mins; format: organism-based; parameters: dose 1 mg/kg, route intravenous; settings: in vivo, 0.5 h; in short: as §4
[33] = system: Rattus norvegicus; assay: Antinociceptive activity in Sprague-Dawley rat at 5 mg/kg, ip administered once daily for 9 days measured daily after 30 mins by tail flick test; format: functional; settings: route intraperitoneal; in short: as §2
[34] = system: Rattus norvegicus; assay: Antinociceptive activity in Sprague-Dawley rat at 1 mg/kg, ip administered once daily for 9 days measured daily after 30 mins by tail flick test; format: functional; settings: route intraperitoneal; in short: as §2
[35] = target: Mu-type opioid receptor (Rattus norvegicus) (UniProt P33535); settings: HEK293
Chain of Mu-type opioid receptor (Rattus norvegicus) (P33535 whole entry): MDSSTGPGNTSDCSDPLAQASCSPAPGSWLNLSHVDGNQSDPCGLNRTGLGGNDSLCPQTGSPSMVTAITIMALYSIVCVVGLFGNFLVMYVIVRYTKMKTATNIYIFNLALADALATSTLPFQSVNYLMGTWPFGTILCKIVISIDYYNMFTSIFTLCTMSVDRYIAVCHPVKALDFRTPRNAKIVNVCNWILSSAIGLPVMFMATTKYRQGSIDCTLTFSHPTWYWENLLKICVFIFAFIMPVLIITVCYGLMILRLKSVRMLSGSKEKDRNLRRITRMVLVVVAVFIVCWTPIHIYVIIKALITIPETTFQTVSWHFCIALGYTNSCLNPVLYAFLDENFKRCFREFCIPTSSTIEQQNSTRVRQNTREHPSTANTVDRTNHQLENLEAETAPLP

[36] = system: Rattus norvegicus; assay: Toxicity in Sprague-Dawley rat assessed as depression of mean arterial blood pressure at 5 mg/kg, iv administered for 60 secs measured for 30 mins; format: organism-based; parameters: dose 5 mg/kg, route intravenous; settings: in vivo, 0.5 h; in short: as §4
[37] = system: Rattus norvegicus; assay: Toxicity in Sprague-Dawley rat assessed as depression of heart rate at 5 mg/kg, iv administered for 60 secs measured for 30 mins; format: organism-based; parameters: dose 5 mg/kg, route intravenous; settings: in vivo, 0.5 h; in short: as §4

Question: What does the source list for `CN1CC[C@]23c4c5ccc(O)c4O[C@H]2[C@@H](O[C@@H]2O[C@H](C(=O)O)[C@@H](O)[C@H](O)[C@H]2O)C=C[C@H]3[C@H]1C5`?
Answer: Activity [1]: Active; Activity [2]: Active; Activity [3]: Active

Question: With `CN1CC[C@]23c4c5ccc(O)c4O[C@H]2[C@@H](O[C@H]2O[C@H](CO)[C@@H](O)[C@H](O)[C@@H]2O)C=C[C@H]3[C@H]1C5` as the compound, how does the MPE [4] read?
Answer: The MPE was 83%.

Question: What about the MPE [5] of the same compound?
Answer: The MPE was 56%.

Question: What about the MPE [6] of the same compound?
Answer: The MPE was 54%.

Question: What about the MPE [7] of the same compound?
Answer: Its MPE is 57%.

Question: What about the MPE [8] of the same compound?
Answer: Its MPE is 50%.

Question: And the MPE [9]?
Answer: The MPE was 56%.

Question: What about the MPE [10] of the same compound?
Answer: Its MPE is 19%.

Question: And the MPE [1]?
Answer: Its MPE is 100%.

Question: What about the MPE [2] of the same compound?
Answer: Its MPE is 100%.

Question: And the MPE [11]?
Answer: Its MPE is 100%.

Question: What about the MPE [12] of the same compound?
Answer: Its MPE is 100%.

Question: What about the MPE [13] of the same compound?
Answer: The MPE was 100%.

Question: What about the MPE [14] of the same compound?
Answer: Its MPE is 84%.

Question: And the MPE [15]?
Answer: Its MPE is 51%.

Question: What about the MPE [16] of the same compound?
Answer: The MPE was 22%.

Question: What about the IC50 [17] of the same compound?
Answer: The IC50 was 0.02 mg/kg.

Question: What about the Time [18] of the same compound?
Answer: Its Time is 5 h.

Question: And the Time [19]?
Answer: The Time was 5 h.

Question: And the Time [20]?
Answer: Its Time is 5 h.

Question: What about the Time [21] of the same compound?
Answer: Its Time is 5 h.

Question: And the Time [22]?
Answer: The Time was 5 h.

Question: And the Time [23]?
Answer: Its Time is 5 h.

Question: And the Activity [24]?
Answer: Its Activity is 100%.

Question: What about the MPE [25] of the same compound?
Answer: Its MPE is 55%.

Question: And the Activity [26]?
Answer: The Activity was “Non-toxic”.

Question: What about the Time [27] of the same compound?
Answer: The Time was 3.5 h.

Question: What about the Time [28] of the same compound?
Answer: The Time was 2 h.

Question: And the Activity [29]?
Answer: Its Activity is “inactive”.

Question: What about the Activity [3] of the same compound?
Answer: The Activity was “Active”.

Question: What about the Activity [30] of the same compound?
Answer: Its Activity is “inactive”.

Question: What about the Activity [31] of the same compound?
Answer: Its Activity is “Non-toxic”.

Question: What about the Activity [32] of the same compound?
Answer: The Activity was “Non-toxic”.

Question: What about the MPE [33] of the same compound?
Answer: The MPE was 100%.

Question: What about the MPE [34] of the same compound?
Answer: The MPE was 100%.

Question: And the KiH [35]?
Answer: Its KiH is 1.7 nM.

Question: And the KiL [35]?
Answer: Its KiL is 55 nM.

Question: What does the source list for `CN1CC[C@]23c4c5ccc(O)c4O[C@H]2[C@@H](O)C=C[C@H]3[C@H]1C5` [MORPHINE]?
Answer: MPE [2]: 35%; Activity [31]: Non-toxic; Activity [36]: Toxic; Activity [37]: Toxic

Question: Which results are given for `CN1CC[C@]23c4c5ccc(O)c4O[C@H]2[C@@H](O)C=C[C@H]3[C@H]1C5`?
Answer: Activity [3]: Active; KiH [35]: 2.5 nM; KiL [35]: 113 nM

Question: What does the source list for `CN1CC[C@]23c4c5ccc(O)c4O[C@H]2[C@@H](O)C=C[C@H]3[C@H]1C5.CN1CC[C@]23c4c5ccc(O)c4O[C@H]2[C@@H](O)C=C[C@H]3[C@H]1C5.O=S(=O)(O)O`?
Answer: MPE [4]: 45%; MPE [1]: 72%; Time [18]: 2.5 h

Reference: ChEMBL document CHEMBL1138464, “Synthesis, conformation, and biological characterization of a sugar derivative of morphine that is a potent, long-lasting, and nontolerant antinociceptive” (J Med Chem, 2009)
